Screening data as filed in PubChem BioAssay.
Sampled rows, rich in hits. Any-hit rate of the full collection: about 4%.
bCat nuc transl – modulators of beta-catenin nuclear translocation; 190,000 compounds, 0.3% hits; HeLa beta-catenin nuclear translocation, immunofluorescence imaging; nuclear translocation activity, % at 5 µM;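 active means nuclear translocation activity above 50% at 5 µM, with a well cell count of 50 or more; inconclusive means wells under 50 cells across six images, flagged as toxic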;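 further: per-cell ratio of nuclear to cytoplasmic median beta-catenin stain intensity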
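Test system: human HeLa cells, native beta-catenin. Compound dosing: 5 µM primary single dose, 0.1% DMSO, 0.02–20 µM confirmation series. Incubation: compound exposure 24 h at 37°C. Detection: beta-catenin immunostaining with DAPI counterstain, 20x imaging, 6 fields/well. Read-out basis: Nuclear/cytoplasmic beta-catenin signal ratio, % activation.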
WT yeast gro inh – growth inhibition of WT yeast, mitochondrial fusion screen; mitochondrial fusion phenotypic screen, WT strain; inhibition, % at 10 µM; 190,000 compounds, 2.1% hits; AID 1362; in the data active means inhibition above about 58%; tested in S. cerevisiae
MT stabilize HCS – microtubule stabilizers in HeLa cells; 200,000 compounds, 0.83% hits; % tubulin-high responders, % at 10 µM; AID 2205; HeLa tubulin immunostaining HCS, 24 h; share of cells brighter than vehicle mean+2SD;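 active means plate Z-score above 3 for both tubulin-high and condensed-nucleus cell shares, with cell loss under 80%, at 10 µM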;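 further: anti alpha tubulin signal scored within the nucleus-defined area of each cell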
Pf gametocyte – P. falciparum stage V gametocyte viability inhibition; 150,000 compounds, 0.065% hits; P. falciparum stage V gametocytes, ATP luminescence, 24 h; AID 743093; inhibition, % at 10.9 µM;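 active means inhibition above the mean plus 3 SD of compounds within the control limits, set per campaign, cut at about 38% in these data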
KCC2 mod – KCC2 (human) Cl- transport modulation; 190,000 compounds, 2.2% hits; Q9H2X9; KCC2 cells, thallium flux FluoZin-2 fluorescence; B-score of Tl+ flux slope (higher = more flux/activation; lower = inhibition) at 10 µM;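 active means thallium flux slope and its plate-corrected score both differing from the plate sample mean at a set confidence after two filtering rounds, in either direction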;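 further: slope of fluorescence scaled to starting intensity during 10 to 20 s after thallium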
Target sequence (Q9H2X9 whole entry, looked up): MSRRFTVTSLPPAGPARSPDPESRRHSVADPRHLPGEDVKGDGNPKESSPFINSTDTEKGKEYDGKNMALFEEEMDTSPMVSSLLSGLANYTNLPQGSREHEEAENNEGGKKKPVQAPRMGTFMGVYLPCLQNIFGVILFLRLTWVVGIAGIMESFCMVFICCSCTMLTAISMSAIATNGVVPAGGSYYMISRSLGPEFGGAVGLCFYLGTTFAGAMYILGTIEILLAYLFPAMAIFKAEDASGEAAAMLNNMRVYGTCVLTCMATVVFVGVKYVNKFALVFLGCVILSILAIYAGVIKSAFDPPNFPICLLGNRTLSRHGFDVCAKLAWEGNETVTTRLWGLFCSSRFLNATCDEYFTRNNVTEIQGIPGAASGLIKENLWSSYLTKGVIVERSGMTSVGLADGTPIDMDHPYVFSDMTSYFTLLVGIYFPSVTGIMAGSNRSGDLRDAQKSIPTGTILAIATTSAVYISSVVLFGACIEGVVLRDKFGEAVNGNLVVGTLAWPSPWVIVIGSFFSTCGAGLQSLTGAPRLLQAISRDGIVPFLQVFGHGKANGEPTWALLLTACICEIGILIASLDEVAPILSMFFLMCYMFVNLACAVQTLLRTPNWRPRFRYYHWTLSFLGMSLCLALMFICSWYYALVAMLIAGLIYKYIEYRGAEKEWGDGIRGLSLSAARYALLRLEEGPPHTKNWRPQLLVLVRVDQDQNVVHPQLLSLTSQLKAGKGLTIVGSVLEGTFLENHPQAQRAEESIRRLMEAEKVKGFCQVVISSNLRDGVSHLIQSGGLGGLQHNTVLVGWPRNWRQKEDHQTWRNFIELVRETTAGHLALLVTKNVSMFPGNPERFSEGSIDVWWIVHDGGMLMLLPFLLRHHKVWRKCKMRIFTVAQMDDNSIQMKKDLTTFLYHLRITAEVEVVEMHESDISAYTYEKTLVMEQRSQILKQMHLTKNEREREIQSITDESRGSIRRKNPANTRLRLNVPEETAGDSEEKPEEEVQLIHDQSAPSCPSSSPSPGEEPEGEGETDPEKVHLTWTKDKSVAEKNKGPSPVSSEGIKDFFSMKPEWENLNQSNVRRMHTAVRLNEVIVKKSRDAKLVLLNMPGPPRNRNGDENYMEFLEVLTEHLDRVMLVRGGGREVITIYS
KCC2 secondary – confirmation of human KCC2 transport modulators. shares compounds with KCC2 mod. AID 1713. 3,700 compounds, 15% hits. normalised thallium flux (F/F0 slope) at 10 µM. HEK293-KCC2, thallium flux, FluoZin2 fluorescence; active compounds read high;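 active means thallium flux slope above the same plate's solvent-only control mean plus 3 SD; inconclusive means the two replicate wells disagree; inactive means no significant difference from solvent-only control wells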
KCC2 bumet counter – thallium flux despite bumetanide block in KCC2 cells, secondary assay 3; normalized thallium flux at 10 µM; 3,700 compounds, 49% hits; HEK293-KCC2 + bumetanide/ouabain, thallium flux FluoZin2; active compounds read high; AID 1714; shares compounds with KCC2 mod;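 active means thallium entry rate above the same plate's blocked-transporter control wells by more than 3 SD; inconclusive means the two repeat wells disagree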;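 further: raw slope of fluorescence over initial fluorescence between 10 and 20 s after thallium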
KCC2 sec2 – KCC2 (human) modulation, second secondary assay; shares compounds with KCC2 mod; HEK293-KCC2, thallium flux FluoZin2 fluorescence; actives lie on both sides; F/F0 rise rate, 10–20 s post-thallium; normalized thallium flux at 10 µM; 3,700 compounds, 23% hits;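 active means thallium flux slope more than 3 SD above or below the plate's solvent-only control mean, mostly below; inconclusive means the two repeat wells disagreed; inactive means no significant shift from solvent-only controls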
HEK counter1 – counter-screen for KCC2 modulators: effect in parental HEK293 cells. AID 1716. thallium flux rate (normalised fluorescence) at 10 µM. thallium flux FluoZin2, ouabain; baseline-ratio fluorescence slope, 10–20 s after thallium. 3,700 compounds, 46% hits. shares compounds with KCC2 mod;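 active means thallium flux rate significantly above the same plate's solvent-only control wells, beyond their mean plus 3 SD; inconclusive means the two replicate wells gave conflicting results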
KCC2 ouabain – confirmation of human KCC2 modulators with ouabain; raw Tl+ flux slope (below DMSO = inhibition, above = activation) at 10 µM; HEK293-KCC2, thallium flux FluoZin2 fluorescence; bidirectional: low = inhibitor, high = activator; 3,700 compounds, 48% hits; shares compounds with KCC2 mod;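 active means thallium flux slope beyond 3 SD from same-plate DMSO control mean in most replicates, usually higher, sometimes lower; inconclusive means repeat tests gave conflicting results; inactive means no significant difference from controls in most replicates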;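 further: slope of initial-normalized fluorescence between seconds 10 and 20 after thallium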
HEK293 Tl flux2 – parental HEK flux effect, counter-screen 2 | shares compounds with KCC2 mod | HEK293 parental, thallium flux FluoZin-2 fluorescence slope | thallium flux slope at 10 µM | 3,700 compounds, 33% hits | AID 1718;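 active means thallium flux slope above the same plate's solvent-control mean plus 3 SD in both duplicate wells; inconclusive means duplicate wells that disagreed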;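 further: run without ouabain in cells lacking the KCC2 cotransporter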
Each line names hits and unclear results; the compound was inactive in the other large screens (follow-up assays come after a bar, where shown).

COc1ccc(/C=N/NC(=O)CCC(=O)Nc2ccccc2)cc1OC	none
CCOc1ccc(/C=C2\SC(=S)N(NS(=O)(=O)c3ccccc3)C2=O)cc1OC	KCC2 mod 7 (no result: WT yeast gro inh, MT stabilize HCS) | KCC2 secondary inconclusive | KCC2 bumet counter 0.028 | KCC2 sec2 inactive | HEK counter1 0.014 | KCC2 ouabain inconclusive | HEK293 Tl flux2 0.018
CSc1sc(-c2n[nH]c(=S)n2C)c2c1C=CCC2	KCC2 mod 4.34 (no result: WT yeast gro inh, MT stabilize HCS) | KCC2 secondary inactive | KCC2 bumet counter 0.0149 | KCC2 sec2 inactive | HEK counter1 0.00926 | KCC2 ouabain inconclusive | HEK293 Tl flux2 inconclusive
Cc1cc(C)c(NC(=O)NC(=O)c2cccc(F)c2)c(C)n1	KCC2 mod -4.1 | KCC2 secondary inactive | KCC2 bumet counter inactive | KCC2 sec2 inactive | HEK counter1 inactive | KCC2 ouabain inactive | HEK293 Tl flux2 inconclusive
O=C(/C=C/c1ccc(F)cc1)NC(=S)N1CCN(Cc2ccccc2)CC1	KCC2 mod 40 (no result: WT yeast gro inh, MT stabilize HCS) | KCC2 secondary inactive | KCC2 bumet counter 0.0421 | KCC2 sec2 inactive | HEK counter1 0.0303 | KCC2 ouabain 0.0307 | HEK293 Tl flux2 0.0256
CCOc1ccc(C)cc1S(=O)(=O)n1cnc2ccccc21	none (no result: bCat nuc transl, WT yeast gro inh, MT stabilize HCS, KCC2 mod)
CN(C(=O)c1ccc(OC2CCN(C(=O)c3cccnc3)CC2)cc1)C1CCCCC1	none
O=C(CCC1CCCN(c2ncccn2)C1)NCc1ccc(F)c(F)c1 (stereo not given)	none
COc1ccc(S(=O)(=O)N(CCc2ccccc2)CC(=O)N/N=C/c2ccc3c(c2)OCO3)cc1	none
Oc1ccc(Nc2nc(N3CCCC3)c3ccccc3n2)cc1	none (no result: Pf gametocyte, KCC2 mod)
COc1ccc(OC)c(C(=O)COC(=O)c2ccccc2O)c1	none (no result: KCC2 mod) | KCC2 secondary inactive | KCC2 bumet counter inactive | KCC2 sec2 inactive | HEK counter1 inactive | KCC2 ouabain 0.023 | HEK293 Tl flux2 inconclusive
O=C(Nc1ccccc1)O/N=C/c1ccccc1Cl	KCC2 mod -5.74 (no result: bCat nuc transl, Pf gametocyte) | KCC2 secondary inactive | KCC2 bumet counter inactive | KCC2 sec2 inactive | HEK counter1 inactive | KCC2 ouabain inactive | HEK293 Tl flux2 inactive
O=C(N/N=C1\CC2CC=CC12)c1ccc(COc2ccccc2)cc1 (stereo not given)	none
Fc1cccc(-c2cc3nc4c(c(N5CCOCC5)n3n2)CCCC4)c1	none (no result: Pf gametocyte)
CC1(c2ccc([N+](=O)[O-])c(CS(=O)(=O)c3ccccc3)c2)OCCO1	none
Cc1c(O)c2cccnc2[nH]c1=O	none
O=C1c2[nH]nc(-c3ccccc3O)c2C(c2ccc(F)cc2)N1Cc1ccco1 (stereo not given)	none (no result: KCC2 mod)
N#Cc1c(-c2c(Cl)cccc2Cl)noc1/C=C/Nc1ccc(C(=O)O)cc1	KCC2 mod -5.8 | KCC2 secondary inactive | KCC2 bumet counter inactive | KCC2 sec2 0.025 | HEK counter1 inconclusive | KCC2 ouabain 0.013 | HEK293 Tl flux2 inactive
Cc1ccc2nc(N/C(=N/S(=O)(=O)c3ccc(F)cc3)c3ccccc3)sc2c1	KCC2 mod 4.46 | KCC2 secondary inactive | KCC2 bumet counter inactive | KCC2 sec2 inactive | HEK counter1 inconclusive | KCC2 ouabain inactive | HEK293 Tl flux2 inconclusive
CC(=O)c1c(C)[nH]c(C(=O)N2CCc3ccccc32)c1C	none (no result: KCC2 mod)
Cc1cc(NC(=O)CN2C(=O)NC3(CCCCCC3)C2=O)no1	none (no result: WT yeast gro inh, MT stabilize HCS)
CCn1ncc(Cl)c1C(=O)Nc1cc([N+](=O)[O-])ccc1OC	none (no result: bCat nuc transl)
Cc1c(Br)cccc1NC(=O)c1sccc1-n1cccc1	none (no result: bCat nuc transl, Pf gametocyte)
Cc1cccc(Nc2n[nH]c(=S)s2)c1C	KCC2 mod -5.3 | KCC2 secondary inactive | KCC2 bumet counter inactive | KCC2 sec2 0.017 | HEK counter1 inactive | KCC2 ouabain 0.0074 | HEK293 Tl flux2 inconclusive
NC(=O)COC(=O)c1cc([N+](=O)[O-])ccc1NCCO	none (no result: WT yeast gro inh, MT stabilize HCS)
COC(=O)C(C)NC(=O)CNS(=O)(=O)c1ccc(F)cc1 (stereo not given)	none
CCOc1ccc(/C=C2\SC(=S)NC2=O)cc1OC	KCC2 mod 9.4 | KCC2 secondary 0.013 | KCC2 bumet counter 0.02 | KCC2 sec2 inconclusive | HEK counter1 0.016 | KCC2 ouabain inactive | HEK293 Tl flux2 0.012
Cc1cccc(C(=O)NCCN2CCOCC2)c1[N+](=O)[O-]	none
CCCn1nc(C(=O)NC2CCCc3ccccc32)c2ccccc2c1=O (stereo not given)	none
O=C(CSc1nccc2ccccc12)N1CCN(c2ccccn2)CC1	KCC2 mod -3.3 (no result: Pf gametocyte) | KCC2 secondary inactive | KCC2 bumet counter inactive | KCC2 sec2 inactive | HEK counter1 inactive | KCC2 ouabain 0.015 | HEK293 Tl flux2 inactive
O=C(Nc1ccccc1C(=O)N/N=C/c1ccco1)c1ccc(F)cc1	KCC2 mod 17 (no result: Pf gametocyte) | KCC2 secondary 0.016 | KCC2 bumet counter 0.064 | KCC2 sec2 inactive | HEK counter1 0.023 | KCC2 ouabain inconclusive | HEK293 Tl flux2 0.012
S=C(Nc1ccccc1)Nc1cccc(Br)c1	none
O=C(CSc1nc2ccccc2n1CCc1ccccc1)NC1CCS(=O)(=O)C1 (stereo not given)	KCC2 mod 7.2 (no result: Pf gametocyte) | KCC2 secondary inactive | KCC2 bumet counter 0.021 | KCC2 sec2 inactive | HEK counter1 0.011 | KCC2 ouabain 0.028 | HEK293 Tl flux2 0.011
Cn1nc([N+](=O)[O-])nc1Sc1cccc2cccnc12	KCC2 mod 7.6 | KCC2 secondary inactive | KCC2 bumet counter 0.023 | KCC2 sec2 inactive | HEK counter1 0.013 | KCC2 ouabain inactive | HEK293 Tl flux2 inactive
